Assay results published in ChEMBL document CHEMBL4043172, “Constructing novel dihydrofuran and dihydroisoxazole analogues of isocombretastatin-4 as tubulin polymerization inhibitors through [3+2] reactions” (Bioorg Med Chem, 2017).
Active and inactive are the calls of the source. No cut-off for these calls is given here.

How the values were obtained:
PC-3 [1] = test: Cytotoxicity against human PC3 cells assessed as reduction in cell viability incubated for 48 hrs by SRB assay; type: functional, cell-based; conditions: PC-3, 48 h
Summary of the method: (§1)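 SRB colorimetric antiproliferative assay. Cells were grown in RPMI-1640 with 10% heat-inactivated FBS and penicillin/streptomycin at 37 °C and 5% CO2, and compound-exposed for 48 h. IC50 is the concentration causing 50% inhibition of cell viability, given as mean ± SD of three determinations.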

HeLa = test: Cytotoxicity against human HeLa cells assessed as reduction in cell viability incubated for 48 hrs by SRB assay; type: functional, cell-based; summary of the method: as §1
Sus scrofa [2] = organism: Sus scrofa; test: Inhibition of porcine brain tubulin polymerization at 3 uM incubated for 80 mins by fluorescence based spectrophotometry
Summary of the method: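 Fluorescence-based kit assay. Tubulin (10 mg/mL) in buffer 1 with tubulin glycerol buffer and GTP (100 mM stock) was incubated with compound at 3 µM, with DMSO as vehicle control, at 37 °C for 80 min. Polymerization was followed as the fluorescence increase, read every minute at 360 nm excitation and 460 nm emission.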

PC-3 [3] = test: Cell cycle arrest in human PC3 cells assessed as accumulation at G2/M phase at 0.05 uM incubated for 24 hrs by propidium iodide staining based FACS assay (reference value: 14%); type: functional
Summary of the method: (§2)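 PC-3 cells in RPMI-1640 with 10% FBS at 37 °C and 5% CO2. Cells were plated at 1.0×10^5 cells/mL and pre-incubated 24 h, then treated. They were collected by centrifugation, fixed in 70% ethanol overnight at 4 °C, resuspended in PBS with RNase A and propidium iodide, and analysed by flow cytometry for phase distribution against untreated control.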

PC-3 [4] = test: Cell cycle arrest in human PC3 cells assessed as accumulation at G0/G1 phase at 0.05 uM incubated for 24 hrs by propidium iodide staining based FACS assay (reference value: 62.5%); type: functional; summary of the method: as §2
PC-3 [5] = test: Cell cycle arrest in human PC3 cells assessed as accumulation at S phase at 0.05 uM incubated for 24 hrs by propidium iodide staining based FACS assay (reference value: 23.5%); type: functional; summary of the method: as §2
PC-3 [6] = test: Cell cycle arrest in human PC3 cells assessed as accumulation at G0/G1 phase at 0.5 uM incubated for 24 hrs by propidium iodide staining based FACS assay (reference value: 62.5%); type: functional; summary of the method: as §2
PC-3 [7] = test: Cell cycle arrest in human PC3 cells assessed as accumulation at G0/G1 phase at 1 uM incubated for 24 hrs by propidium iodide staining based FACS assay (reference value: 62.5%); type: functional; summary of the method: as §2
PC-3 [8] = test: Cell cycle arrest in human PC3 cells assessed as accumulation at G2/M phase at 1 uM incubated for 24 hrs by propidium iodide staining based FACS assay (reference value: 14%); type: functional; summary of the method: as §2
PC-3 [9] = test: Cell cycle arrest in human PC3 cells assessed as accumulation at S phase at 0.5 uM incubated for 24 hrs by propidium iodide staining based FACS assay (reference value: 23.5%); type: functional; summary of the method: as §2
Sus scrofa [10] = organism: Sus scrofa; test: (§3) Inhibition of porcine brain tubulin polymerization incubated for 80 mins by fluorescence based spectrophotometry
Summary of the method: (§4)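 Cell-free fluorescence kit assay. Tubulin (10 mg/mL) in buffer 1 with tubulin glycerol buffer and GTP (100 mM stock) was exposed to compound or DMSO for 80 min at 37 °C. Fluorescence (ex 360 nm, em 460 nm) was read each minute. IC50 was derived from five concentrations: 3, 5, 10, 20 and 40 μM.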

[11] = as §3; design: species or system Sus scrofa; summary of the method: as §4
PC-3 [12] = test: Cell cycle arrest in human PC3 cells assessed as accumulation at G2/M phase at 0.5 uM incubated for 24 hrs by propidium iodide staining based FACS assay (reference value: 14%); type: functional; summary of the method: as §2
PC-3 [13] = test: Cell cycle arrest in human PC3 cells assessed as accumulation at S phase at 1 uM incubated for 24 hrs by propidium iodide staining based FACS assay (reference value: 23.5%); type: functional; summary of the method: as §2
Homo sapiens [14] = organism: Homo sapiens; test: Inhibition of tubulin polymerization in human PC3 cells assessed as disruption of microtubule network at 1 uM incubated for 48 hrs by immunohistochemistry; type: cell-based
Summary of the method: (§5)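 PC-3 cells were treated for 48 h, then fixed with 4% paraformaldehyde for 30 min and permeabilized with 0.1% Triton X-100 at 4 °C in the dark for 30 min. After blocking in PBS with 5% BSA, cells took anti-α-tubulin (1:500) overnight at 4 °C, then TRITC goat anti-rabbit IgG (1:500) for 1 h at RT. Nuclei were DAPI-stained and imaged by fluorescence microscopy at 20×.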

Homo sapiens [15] = organism: Homo sapiens; test: Inhibition of tubulin polymerization in human PC3 cells assessed as disruption of microtubule network at 0.02 uM incubated for 48 hrs by immunohistochemistry; type: cell-based; conditions: 1 uM, in the assay text read “at 1 uM” for “at 0.02 uM”; summary of the method: as §5
Sus scrofa [16] = organism: Sus scrofa; test: Induction of porcine brain tubulin polymerization at 3 uM incubated for 80 mins by fluorescence based spectrophotometry
Summary of the method: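 Fluorescence-based cell-free kit assay. Tubulin (10 mg/mL) in buffer 1 with tubulin glycerol buffer and GTP (100 mM stock) was incubated with compound or DMSO vehicle for 80 min at 37 °C. Polymerization was followed as fluorescence increase read every minute at 360 nm excitation and 460 nm emission.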

Compound | IC50 (PC-3 [1]) | IC50 (HeLa) | other results
COc1ccc(C2(c3cc(OC)c(OC)c(OC)c3)CC(C#N)=C(c3cccs3)O2)cc1O (stereo unspecified) | 4.8 µM | > 10 µM | –
COc1ccc(C2(c3cc(OC)c(OC)c(OC)c3)CC(C#N)=C(c3ccc(Br)cc3)O2)cc1O (stereo unspecified) | > 10 µM | > 10 µM | –
COc1ccc(C2=NOC(c3ccc(OC)c(O)c3)(c3cc(OC)c(OC)c(OC)c3)C2)cc1 (stereo unspecified) | > 10 µM | > 10 µM | –
COc1ccc([C@]2(c3cc(OC)c(OC)c(OC)c3)CC(C#N)=C(c3ccccc3)O2)cc1O | 10.2 µM | > 10 µM | –
C=C(c1ccc(OC)c(O)c1)c1cc(OC)c(OC)c(OC)c1 | 0.001 µM | 0.085 µM | inhibition (Sus scrofa [2]): Active
COc1ccc(C2(c3cc(OC)c(OC)c(OC)c3)CC(c3ccc(O)cc3)=NO2)cc1O (stereo unspecified) | > 10 µM | 7.57 µM | –
CCCCC1(c2cc(OC)c(OC)c(OC)c2)CC(c2ccc(O)c(OC)c2)=NO1 (stereo unspecified) | > 10 µM | > 10 µM | –
CCCCC1(c2cc(OC)c(OC)c(OC)c2)CC(c2ccc(Cl)cc2OC)=NO1 (stereo unspecified) | > 10 µM | > 10 µM | –
COc1ccc(C2(c3cc(OC)c(OC)c(OC)c3)CC(C#N)=C(c3ccc(C)cc3)O2)cc1O (stereo unspecified) | 6.99 µM | > 10 µM | –
COc1ccc([C@@]2(c3cc(OC)c(OC)c(OC)c3)CC(C#N)=C(c3ccccc3)O2)cc1O | 9.47 µM | > 10 µM | –
COc1ccc(C2(c3cc(OC)c(OC)c(OC)c3)CC(C(=O)C(F)(F)F)=C(C)O2)cc1O (stereo unspecified) | 9.45 µM | > 10 µM | –
COc1ccc(C2(c3cc(OC)c(OC)c(OC)c3)CC(c3ccccc3[N+](=O)[O-])=NO2)cc1O (stereo unspecified) | 8.21 µM | > 10 µM | –
COc1ccc(C2(c3cc(OC)c(OC)c(OC)c3)CC(c3ccc([N+](=O)[O-])cc3)=NO2)cc1O (stereo unspecified) | > 10 µM | > 10 µM | –
CCCCC1(c2cc(OC)c(OC)c(OC)c2)CC(C#N)=C(C(C)(C)C)O1 (stereo unspecified) | > 10 µM | > 10 µM | –
COc1ccc(C2(c3cc(OC)c(OC)c(OC)c3)CC(c3cc(OC)c(OC)c(OC)c3Cl)=NO2)cc1O (stereo unspecified) | 8.63 µM | > 10 µM | –
COc1ccc(C2(c3cc(OC)c(OC)c(OC)c3)CC(C#N)=C(c3ccc(F)cc3)O2)cc1O (stereo unspecified) | 0.81 µM | 7.21 µM | –
COc1ccc(C2(c3cc(OC)c(OC)c(OC)c3)CC(c3ccccc3)=NO2)cc1O (stereo unspecified) | > 10 µM | > 10 µM | –
COc1ccc([C@@]2(c3cc(OC)c(OC)c(OC)c3)CC3=C(CCCC3=O)O2)cc1O | 17 µM | > 10 µM | –
CCC(=O)C1=C(CC)OC(c2ccc(OC)c(O)c2)(c2cc(OC)c(OC)c(OC)c2)C1 (stereo unspecified) | 8.47 µM | > 10 µM | –
COc1ccc(C2(c3cc(OC)c(OC)c(OC)c3)CC(c3ccc(O)c(OC)c3)=NO2)cc1O (stereo unspecified) | > 10 µM | > 10 µM | –
CCCCC1(c2cc(OC)c(OC)c(OC)c2)CC(c2ccc(Cl)cc2)=NO1 (stereo unspecified) | > 10 µM | > 10 µM | –

Compound | IC50 (PC-3 [1]) | IC50 (HeLa) | other results
COc1ccc(C2(c3cc(OC)c(OC)c(OC)c3)CC(C#N)=C(C(C)(C)C)O2)cc1O (stereo unspecified) | > 10 µM | > 10 µM | –
COc1ccc(C2(c3cc(OC)c(OC)c(OC)c3)CC(C#N)=C(c3ccccc3Cl)O2)cc1O (stereo unspecified) | 0.79 µM | > 10 µM | –
COc1ccc(C2=NOC(c3ccc(OC)c(O)c3)(c3cc(OC)c(OC)c(OC)c3)C2)cc1O (stereo unspecified) | > 10 µM | > 10 µM | –
COc1ccc(C2(c3cc(OC)c(OC)c(OC)c3)CC(C(C)=O)=C(C)O2)cc1O (stereo unspecified) | 6.37 µM | > 10 µM | –
COc1ccc([C@]2(c3cc(OC)c(OC)c(OC)c3)CC3=C(CCCC3=O)O2)cc1O | 15.1 µM | > 10 µM | –
COc1ccc(/C=C\c2cc(OC)c(OC)c(OC)c2)cc1O [COMBRETASTATIN A4] | 0.007 µM | 0.53 µM | inhibition (Sus scrofa [2]): Active; Activity (PC-3 [3]): 71.9%; Activity (PC-3 [4]): 6.8%; Activity (PC-3 [5]): 21.3%
COc1ccc(C2(c3cc(OC)c(OC)c(OC)c3)CC(C#N)=C(c3ccc(Cl)c(Cl)c3)O2)cc1O (stereo unspecified) | > 10 µM | > 10 µM | –
COc1ccc(C2(c3cc(OC)c(OC)c(OC)c3)CC(c3ccccn3)=NO2)cc1O (stereo unspecified) | > 10 µM | > 10 µM | –
COc1ccc(C2(c3cc(OC)c(OC)c(OC)c3)CC(C(=O)c3ccccc3)=C(C)O2)cc1O (stereo unspecified) | > 10 µM | > 10 µM | –
COc1ccc(C2(c3cc(OC)c(OC)c(OC)c3)CC(C(=O)c3ccccc3)=C(c3ccccc3)O2)cc1O (stereo unspecified) | 0.78 µM | 2.32 µM | –
COc1ccc(C2(c3cc(OC)c(OC)c(OC)c3)CC(c3ccc(Cl)cc3)=NO2)cc1O (stereo unspecified) | 0.47 µM | 3.29 µM | Activity (PC-3 [6]): 23.2%; Activity (PC-3 [7]): 6.7%; Activity (PC-3 [8]): 84.5%; Activity (PC-3 [9]): 13.3%; inhibition (Sus scrofa [10]): Dose-dependent effect; IC50 [11]: 30.7 µM; Activity (PC-3 [12]): 63.5%; Activity (PC-3 [13]): 8.8%; inhibition (Homo sapiens [14]): Active; inhibition (Homo sapiens [15]): Active
COc1ccc(C2=C(C#N)CC(c3ccc(OC)c(O)c3)(c3cc(OC)c(OC)c(OC)c3)O2)cc1 (stereo unspecified) | > 10 µM | > 10 µM | –
CC(=O)O[C@H]1C(=O)[C@@]2(C)[C@H]([C@H](OC(=O)c3ccccc3)[C@]3(O)C[C@H](OC(=O)[C@H](O)[C@@H](NC(=O)c4ccccc4)c4ccccc4)C(C)=C1C3(C)C)[C@]1(OC(C)=O)CO[C@@H]1C[C@@H]2O | – | – | Activity (Sus scrofa [16]): Active
COc1ccc(C2(c3cc(OC)c(OC)c(OC)c3)CC(c3ccc(O)c(O)c3)=NO2)cc1O (stereo unspecified) | 9.56 µM | > 10 µM | –
COc1ccc(C2(c3cc(OC)c(OC)c(OC)c3)CC(c3ccc(C)cc3)=NO2)cc1O (stereo unspecified) | 0.85 µM | 4.45 µM | –
COc1ccc(C2(c3cc(OC)c(OC)c(OC)c3)CC(C#N)=C(c3ccc(Cl)cc3)O2)cc1O (stereo unspecified) | 0.86 µM | > 10 µM | –
COc1ccc(C2(c3cc(OC)c(OC)c(OC)c3)CC(c3ccc(Cl)cc3OC)=NO2)cc1O (stereo unspecified) | > 10 µM | > 10 µM | –
COc1ccc(C2(c3cc(OC)c(OC)c(OC)c3)CC(c3ccccc3Cl)=NO2)cc1O (stereo unspecified) | 0.81 µM | 3.27 µM | –
CCCCC1(c2cc(OC)c(OC)c(OC)c2)CC(C#N)=C(c2ccc(Cl)cc2)O1 (stereo unspecified) | > 10 µM | > 10 µM | –
CCCCC1(c2cc(OC)c(OC)c(OC)c2)CC(C(=O)c2ccccc2)=C(c2ccccc2)O1 (stereo unspecified) | > 10 µM | > 10 µM | –
